High-throughput results from PubChem.
DNMT1 inh – inhibitors of human DNMT1; P26358; DNMT1 molecular beacon, Hinp1I cleavage, fluorescence; inhibition (reported as % activation of signal), % at 10 µM; hit rate 0.83% among 360,000; in the data active = inhibition above about 50%
LMPTP block – blocks human LMPTP phosphatase; P24666; recombinant LMPTP-A, OMFP fluorogenic substrate, fluorescence intensity; inhibition, % at 20 µM; hit rate 0.22% among 360,000;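 active = compounds that cut the enzyme signal by at least half of the control window in the single-dose screen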;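 also: plate controls were DMSO wells with enzyme plus substrate for no effect and substrate without enzyme for full effect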
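Test system: LMPTP-A phosphatase enzyme. Amount: LMPTP-A at 0.625 nM final in the reaction. Reagent: OMFP substrate, 400 µM final. Times: 50 min at room temperature. Signal: endpoint fluorescence intensity from OMFP dephosphorylation. Read-out basis: % inhibition. Benchmarks: no-enzyme and uninhibited controls.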
Scp-1 inhibitor – Scp-1 (human) phosphatase inhibition. Q9GZU7. Recombinant Scp1, phosphopeptide, malachite green phosphate absorbance. inhibition, % at 20 µM. hit rate 0.88% among 340,000. AID 493091;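 active = inhibition above about 50% at 20 µM, limit read from the data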;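 also: plate controls were DMSO wells with enzyme for no effect and wells lacking enzyme for full effect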
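Test system – truncated SCP-1 phosphatase (76-261aa) · Reagent – Phosphorylated 17-residue peptide substrate · Incubation – 45 min room-temperature reaction, 5 min colour, 30 min stabiliser · Detection – colorimetric phosphate reagent with accelerator and stabiliser, absorbance at 630 nm · Measure – % inhibition at 20 µM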
STEP inh – inhibitors of human striatal-enriched phosphatase STEP; P54829; recombinant STEP, OMFP fluorogenic substrate, fluorescence; inhibition, % at 20 µM; AID 588621; hit rate 0.25% among 360,000;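 active = inhibition at 20 µM, scaled per plate between control wells, above about 37%, limit read from the data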;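 also: 0% = DMSO with enzyme and substrate and 100% = substrate only without enzyme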
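System: STEP (striatal-enriched tyrosine phosphatase) enzyme, cell-free; medium: Bis-Tris pH 6.0 buffer with DTT, detergent; dosing: 20 µM, 1% DMSO; times: reaction 20 min, ambient temperature; detection: fluorescence, 480/540 nm; read-out basis: normalized % inhibition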
SUMO1 PPI mod – alters human SUMO1 binding to SIM partners. P63165. SUMO1 binding to a labelled peptide, TR-FRET, 1 h. inhibition, % at 20 µM. hit rate 0.33% among 360,000. AID 602429; in the data active = inhibition above about 37%
Rpn11 inh – Rpn11 (human) deubiquitinase inhibition. O00487. human 26S proteasome, Ub4-pepOG fluorescence polarization; 20S core pre-blocked with epoxomicin. inhibition, % at 20 µM. hit rate 0.59% among 360,000;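 active = inhibition at 20 µM, scaled to each plate's controls, above about 33%, limit read from the data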
Rpn11 confirm – confirmation of human proteasome Rpn11 inhibitors; shares compounds with Rpn11 inh; purified human 26S proteasome, Ub4-pepOG fluorescence polarization; proteasome pretreated with epoxomicin; inhibition, % at 20 µM; hit rate 29% among 1,900; AID 602318
MMP-2 inh – counter-screen for RPN11 inhibitors: inhibition of human MMP-2 | shares compounds with Rpn11 inh | recombinant MMP-2, FRET peptide cleavage fluorescence | inhibition, % at 20 µM | hit rate 4% among 1,900;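 also: human MMP-2 activated beforehand with APMA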
Target sequence (P08253 whole entry, looked up): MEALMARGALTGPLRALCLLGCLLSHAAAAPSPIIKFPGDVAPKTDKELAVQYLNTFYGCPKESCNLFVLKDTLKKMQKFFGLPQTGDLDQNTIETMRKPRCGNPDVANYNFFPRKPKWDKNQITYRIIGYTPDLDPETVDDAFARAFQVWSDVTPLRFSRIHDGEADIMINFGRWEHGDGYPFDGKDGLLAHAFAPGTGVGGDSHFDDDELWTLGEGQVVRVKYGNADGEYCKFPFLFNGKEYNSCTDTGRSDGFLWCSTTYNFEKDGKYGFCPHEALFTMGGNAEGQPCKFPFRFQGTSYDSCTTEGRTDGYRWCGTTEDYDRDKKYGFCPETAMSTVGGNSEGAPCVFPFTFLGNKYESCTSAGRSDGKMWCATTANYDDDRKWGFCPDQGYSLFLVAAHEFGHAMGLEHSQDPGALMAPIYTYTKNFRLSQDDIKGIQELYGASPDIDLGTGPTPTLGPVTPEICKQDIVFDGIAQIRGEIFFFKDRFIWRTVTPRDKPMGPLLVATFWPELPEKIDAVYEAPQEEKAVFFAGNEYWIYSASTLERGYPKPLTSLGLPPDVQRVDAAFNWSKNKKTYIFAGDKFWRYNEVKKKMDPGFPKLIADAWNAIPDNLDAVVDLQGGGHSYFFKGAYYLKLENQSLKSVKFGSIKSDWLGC
Thrombin FP – counter-screen for RPN11 inhibitors: inhibition of bovine thrombin | shares compounds with Rpn11 inh | bovine thrombin cleavage of Ub4-pepOG, fluorescence polarization | inhibition, % at 20 µM | hit rate 13% among 1,900 | AID 602333;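 active = mean inhibition at least 40% at 20 µM, or signal 3 deviations below plate average, so some actives read negative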;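 also: plate controls were thrombin with DMSO for no effect and buffer wells lacking thrombin for full effect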
An asterisk follows results filed as active; · = not tested or not shown; + = active, no number. A selection: hits, their analogues and other compounds. The true share with any hit is near 2.3%. Rule as the data show it, unless noted: active = inhibition above about 40%; inactive = the rest.

SMILES | DNMT1 inh | LMPTP block | Scp-1 inhibitor | STEP inh | SUMO1 PPI mod | Rpn11 inh | Rpn11 confirm | MMP-2 inh | Thrombin FP
Cc1nc2ccc(NC(=O)c3ccc(Cl)c(S(=O)(=O)N(C)c4ccccc4)c3)cc2s1 | -15 | 5 | 3 | 1 | -21 | 81* | 61* | -15 | 52*
CN(C)S(=O)(=O)c1cccc(C(=O)OCC(=O)Nc2sccc2C#N)c1 | -2 | -1 | -5 | 2 | 20 | 6 | · | · | ·
Cc1cc(N/N=C/c2ccc([N+](=O)[O-])o2)nc2ccccc12 | -1 | 6 | -2 | 5 | -21 | 51* | 25 | -12 | 10
C=CCc1c(C)nc(-c2ccccc2)nc1Nc1ccccc1O | -9 | 4 | -8 | -8 | -2 | 55* | 29 | 6 | 9
CCC(C)Sc1cc(-c2nc3ccccn3c2NC2CCCCC2)ccc1OC (centres undefined) | -24 | 19 | 16 | 3 | 2 | 2 | · | · | ·
N=C(N)c1ccc(Cl)cc1 | -1 | -1 | 1 | -2 | 2 | -4 | · | · | ·
CC(C)CC1C(=O)N(Cc2cn(CCC3OCCCO3)nn2)CCS(=O)(=O)N1Cc1ccc(-c2ccc(Cl)nc2)cc1 (centres undefined) | -6 | 1 | · | -1 | 6 | 7 | · | · | ·
Cc1cc(C)n(-c2cccc(CN(C)Cc3nc(-c4cnccn4)no3)c2)n1 | 0 | -2 | -15 | -3 | 1 | 0 | · | · | ·
Nc1ccc2c(c1)C(=NO)c1cc([N+](=O)[O-])ccc1-2 | -43 | 2 | 4 | 0 | -17 | 44* | 12 | -3 | 7
CC(C)C(c1nnnn1Cc1ccco1)N1CCC(C(N)=O)CC1 (centres undefined) | 5 | -1 | 15 | 23 | 0 | 142* | 15 | -33 | 8
CS(=O)(=O)N1CCN(c2ccc([N+](=O)[O-])c(NCc3ccc(Cl)cc3)c2)CC1 | 27 | 2 | 4 | 5 | -2 | 45* | 20 | -34 | 9
Cc1cc(NS(=O)(=O)c2ccc(Nc3nc(-c4sc(N)nc4C)cs3)cc2)no1 | 86* | 12 | 23 | 2 | 51* | 55* | 24 | 28 | -11
O=C(NCCCN1CCOCC1)c1cc2c(=O)[nH]c3ccccc3c2s1 | -3 | 3 | 12 | 0 | -2 | 58* | -5 | -22 | -8
CS(=O)(=O)c1ccccc1-c1nnc(NC(=O)c2cccc(N3C(=O)CCC3=O)c2)o1 | 1 | 0 | -3 | -1 | 3 | 6 | · | · | ·
C/C(=N/NC(=O)CNC(=O)C(c1ccccc1)c1ccccc1)c1ccco1 | 7 | -2 | -3 | -2 | 2 | -4 | · | · | ·
CC[n+]1c(/C=C2\Sc3ccccc3N2C)ccc2cccc(C)c21 | 19 | 81* | 4 | 14 | -117 | 102* | 96* | -51 | 157*
O=C1c2ccccc2/C(=C\c2ccc(Br)s2)N1c1ccccc1 | -13 | 3 | -7 | 0 | -10 | 41* | -3 | 1 | 2
COc1ccc(Cl)cc1C(=O)Nc1cccc(-c2ccc3nncn3n2)c1 | 17 | 40 | 42 | 61* | 47* | + | 76* | 16 | 14
COc1cccc2sc(Nc3nc4ccc(NC(C)=O)cc4s3)nc12 | -16 | 2 | 0 | 0 | 21 | 41* | 25 | 2 | 2
COC(=O)c1ccccc1NC(=O)CN1CCN(Cc2ccccc2)CC1 | -3 | -2 | -4 | -1 | 3 | 37* | -24 | 6 | -26
CCCc1cc(=O)n2[nH]c(-c3ccc(OC)cc3)nc2n1 | 3 | -1 | -2 | 1 | 2 | 0 | · | · | ·
COc1cccc(-c2csc(N3CCN(C(=S)Nc4cccc(Cl)c4)CC3)n2)c1 | -7 | 2 | 11 | 2 | -7 | 35* | 18 | 39 | 10
C#CCn1c(=NC(=O)c2cc(-c3cccs3)nc3ccccc23)sc2cc(S(N)(=O)=O)ccc21 | -3 | 3 | 16 | -1 | 2 | 70* | 23 | -14 | 9
C/C(CC(=O)NCc1ccco1)=N\NC(=O)Cc1ccccc1 | -4 | -2 | -2 | -2 | 1 | -1 | · | · | ·
Cc1cc(-c2csc(NC(=O)c3cccc(S(=O)(=O)N(C)C)c3)n2)c(C)n1-c1ccccc1 | -24 | 1 | -12 | 4 | 1 | 37* | 9 | 21 | -6
SMILES | DNMT1 inh | LMPTP block | Scp-1 inhibitor | STEP inh | SUMO1 PPI mod | Rpn11 inh | Rpn11 confirm | MMP-2 inh | Thrombin FP
O=C(O)/C(=C\c1cccc(F)c1)c1ccc(S(=O)(=O)N2CCCC2)s1 | 27 | 1 | 33 | 2 | -2 | -6 | · | · | ·
CCN1C(=O)CS/C1=N\S(=O)(=O)c1ccccc1 | 1 | -1 | -9 | 1 | 5 | -1 | · | · | ·
Cc1cc(/C=C2\SC(=S)NC2=O)c(C)[nH]1 | 48 | 6 | 19 | -3 | 30 | 84* | 45* | 17 | 38
COc1ccc(NC(=O)Nc2ccc3c(c2)C(=O)N([C@H](C)CO)C[C@H](C)[C@@H](CN(C)S(=O)(=O)c2ccccc2)O3)cc1 | -7 | -1 | 0 | 8 | 5 | -1 | · | · | ·
Cc1ccc(-c2csc3ncnc(Sc4nnc(CN5CCCCCC5=O)o4)c23)cc1 | 5 | 1 | -21 | 4 | 0 | 8 | · | · | ·
COc1ccc(-n2nc3c(N4CCC(C(=O)NCc5ccccc5C)CC4)nnc(C)c3c2C)cc1 | 21 | 26 | 30 | -2 | 16 | 74* | 34 | -331 | 17
CC[C@H]1O[C@H](C)CC2=C1C(=O)OC(C)(C)O2 | · | -2 | · | · | -5 | · | · | · | ·
N#Cc1c(-c2ccco2)cc(C2CC2)nc1N | -3 | 0 | -5 | -3 | -3 | 42* | -7 | -54 | -4
CCOc1cc(O)c(-c2[nH]ncc2-c2nc(C)cs2)cc1CC | -5 | 2 | -11 | -1 | 1 | -5 | · | · | ·
Cc1ccc(NC(=O)Cn2c(O)c(N=NC(=O)c3cc4ccccc4cc3O)c3ccccc32)cc1 | 10 | 18 | 22 | 2 | -3 | -10 | · | · | ·
